# According to ChEMBL document CHEMBL4825680, “Structure-based discovery of potent and selective small-molecule inhibitors targeting signal transducer and activator of transcription 3 (STAT3)” (Eur J Med Chem, 2021):
# The source made the active and inactive calls. The calls are words filed in the database; no cut-off is given here.
# Assays:
# [1] = tested on: MDA-MB-231; assay: Induction of apoptosis in human MDA-MB-231 cells assessed as increase in caspase-7 cleavage at 3 uM after 48 hrs by Western blot analysis; format: functional, cell-based
# In short: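 Cells were treated with vehicle (0.1% DMSO) or compound, then analysed by western blot of RIPA lysates (20–50 μg protein, SDS-PAGE, PVDF) for PARP and cleaved caspase-7, with β-actin as loading control. Three independent experiments.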
# [2] = Antitumor activity against human MDA231-LM2-4175 cells xenografted in mouse assessed as tumor growth inhibition at 15 mg/kg, iv administered once daily for 20 days; format: functional; settings: MDA231-LM2-4175, iv, 480 h, time 20 day, read-out: TGI
# [3] = tested on: MDA-MB-468; assay: Induction of apoptosis in human MDA-MB-468 cells assessed as late apoptotic cells at 3 uM after 48 hrs by Annexin-V-FITC/propidium iodide staining based flow cytometric analysis (reference value: 1.25%); format: functional
# [4] = tested on: MDA-MB-468; assay: Effect on total STAT3 level in human MDA-MB-468 cells at 0.3 to 3 uM measured after 3 hrs by Western blot analysis; format: functional, cell-based; settings: dose 0.3-3 µM
# In short: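 Breast cancer cells were treated with vehicle (0.1% DMSO) or compound, then lysed in RIPA with PMSF and phosphatase inhibitors. 20–50 μg protein was run on 8 or 12% SDS-PAGE, blotted to PVDF, blocked in 5% BSA, probed with primary antibodies overnight at 4 °C, then HRP secondaries, with ECL detection.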
# [5] = tested on: MDA-MB-231; assay: Induction of apoptosis in human MDA-MB-231 cells assessed as necrotic cells at 3 uM after 48 hrs by Annexin-V-FITC/propidium iodide staining based flow cytometric analysis (Rvb =0.543%); format: functional
# [6] = tested on: MDA-MB-468; assay: Induction of apoptosis in human MDA-MB-468 cells assessed as early apoptotic cells at 3 uM after 48 hrs by Annexin-V-FITC/propidium iodide staining based flow cytometric analysis (reference value: 2.66%); format: functional
# [7] = tested on: MDA231-LM2-4175; assay: Inhibition of cell invasion in human MDA231-LM2-4175 cells incubated for 12 hrs by crystal violet staining based transwell assay; format: functional; settings: dose 1-3 µM
# In short: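 Cells seeded at 1.5×10^4–3×10^4 per well in the upper chamber of 8.0 µm pore Transwell inserts and treated with graded compound for 12 h. Non-invading cells removed with cotton. Invaded cells fixed in 4% paraformaldehyde, stained with crystal violet, photographed and counted. Triplicate.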
# [8] = tested on: MDA-MB-231; assay: Induction of apoptosis in human MDA-MB-231 cells assessed as viable cells at 1 uM after 48 hrs by Annexin-V-FITC/propidium iodide staining based flow cytometric analysis (reference value: 93.4%); format: functional; settings: read-out: Activity
# [9] = Toxicity in mouse xenografted with human MDA-MB-231-4175 cells assessed as morphological change in liver at 5 to 15 mg/kg, […] once daily for 20 days by HE staining based assay; format: organism-based; settings: in vivo, iv, dose 5-15 mg/kg, time 20 day
# In short: (§1)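 Female NOD-SCID mice aged 4–5 weeks, given 2×10^6–3×10^6 MDA-MB-231-4175 cells subcutaneously in the flank. At about 100 mm³ tumour volume, randomised n=6/group: vehicle (PBS with 15% Cremophor EL), 5 or 15 mg/kg intraperitoneally daily. Killed at day 20; heart, liver, spleen, lung and kidney collected for morphological examination.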
# [10] = tested on: MDA231-LM2-4175; assay: Antitumor activity against human MDA231-LM2-4175 cells xenografted in mouse assessed as reduction in Mcl expression at 5 to 15 mg/kg, iv administered once daily for 20 days by Western blotting analysis; format: functional, organism-based; settings: dose 5-15 mg/kg, time 20.0 day
# [11] = tested on: Breast cancer cell line; assay: Antitumor activity against patient-derived breast cancer cells xenografted in NOD/SCID mouse assessed as reduction in Mcl-1 expression at 5 to 15 mg/kg, iv administered once daily for 20 days by Western blotting analysis; format: functional, organism-based; settings: Homo sapiens, dose 5-15 mg/kg, time 20.0 day
# [12] = Induction of apoptosis in human MDA231-LM2-4175 cells assessed as early apoptotic cells at 3 uM after 48 hrs by Annexin-V-FITC/propidium iodide staining based flow cytometric analysis (reference value: 2.49%); format: functional
# [13] = Antitumor activity against human MDA231-LM2-4175 cells xenografted in mouse assessed as tumor growth inhibition at 5 mg/kg, iv administered once daily for 20 days; format: functional; settings: MDA231-LM2-4175, iv, 480 h, time 20 day, read-out: TGI
# [14] = tested on: Breast cancer cell line; assay: Antitumor activity against patient-derived breast cancer cells xenografted in NOD/SCID mouse assessed as reduction in Ki67 expression at 5 to 15 mg/kg, iv administered once daily for 20 days by immunohistochemical analysis; format: functional, organism-based; settings: Homo sapiens, dose 5-15 mg/kg, time 20.0 day
# [15] = tested on: MDA-MB-231; assay: Inhibition of cell migration in human MDA-MB-231 cells incubated for 12 to 96 hrs by wound healing assay; format: functional, cell-based; settings: dose 0.3-3 µM, time 12-96 hrs
# In short: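 Cells grown to 100% confluence, then scratched with a pipette tip. Treated with 0–3 μM until vehicle-treated cells had migrated into the scratch. Images taken by microscope after about 12–96 h. Triplicate experiments.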
# [16] = target: T1, Signal transducer and activator of transcription 3 (Homo sapiens, UniProt P40763); assay: Binding affinity to STAT3 (unknown origin) […]
# T1 sequence (P40763 whole entry): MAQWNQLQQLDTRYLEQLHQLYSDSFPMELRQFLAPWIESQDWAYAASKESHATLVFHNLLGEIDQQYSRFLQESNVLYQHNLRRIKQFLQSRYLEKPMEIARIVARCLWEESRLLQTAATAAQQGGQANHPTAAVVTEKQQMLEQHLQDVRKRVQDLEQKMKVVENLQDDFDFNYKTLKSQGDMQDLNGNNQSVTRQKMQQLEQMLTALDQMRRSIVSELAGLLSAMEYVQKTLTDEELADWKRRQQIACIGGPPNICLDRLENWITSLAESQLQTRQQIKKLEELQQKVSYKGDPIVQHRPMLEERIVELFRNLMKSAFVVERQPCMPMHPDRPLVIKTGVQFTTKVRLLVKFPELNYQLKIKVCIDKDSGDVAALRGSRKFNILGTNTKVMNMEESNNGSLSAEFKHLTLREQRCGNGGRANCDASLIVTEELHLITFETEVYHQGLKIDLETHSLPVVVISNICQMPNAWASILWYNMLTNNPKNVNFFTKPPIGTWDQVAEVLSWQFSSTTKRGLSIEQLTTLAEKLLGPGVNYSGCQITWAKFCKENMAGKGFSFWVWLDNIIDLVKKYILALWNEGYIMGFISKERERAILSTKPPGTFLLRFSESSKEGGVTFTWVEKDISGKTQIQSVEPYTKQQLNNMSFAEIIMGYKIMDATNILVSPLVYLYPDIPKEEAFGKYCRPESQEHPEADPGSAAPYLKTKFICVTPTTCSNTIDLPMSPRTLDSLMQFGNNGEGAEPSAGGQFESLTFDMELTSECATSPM
# [17] = AUC(0 to infinity) in Sprague-Dawley rat at 10 mg/kg, po measured up to 24 hrs by LC-MS/MS analysis; format: ADME, organism-based; design: route oral, dose 10 mg/kg, time <=24; settings: in vivo
# In short: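 Male SD rats given a single oral dose of 10 mg/kg in DMSO/0.5% HPMC (5/95, v/v). Blood was drawn at 0.25, 0.5, 1, 2, 4, 8 and 24 h, and plasma was analysed by LC-MS/MS on a BEH phenyl column with a formic acid water/acetonitrile mobile phase.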
# [18] = Toxicity in NOD/SCID mouse xenografted with patient-derived breast cancer cells assessed as morphological change in liver at 5 to 15 mg/kg, […] once daily for 20 days by HE staining based assay; format: organism-based; settings: in vivo, iv, dose 5-15 mg/kg, time 20 day
# In short: as §1, with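 “implanted” for “aged 4–5 weeks, given 2×10^6–3×10^6 MDA-MB-231-4175 cells”, “flank with about 2 mm³ TNBC PDX fragments.” for “flank.”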
# [19] = target: T1, Signal transducer and activator of transcription 3; assay: Inhibition of STAT3 phosphorylation at Ser727 residue in human MDA-MB-231-4175 cells at 3 uM after 3 hrs by Western blotting analysis; format: cell-based; settings: MDA231-LM2-4175
# [20] = tested on: A549; assay: Antiproliferative activity against human A549 cells; format: functional, cell-based
# [21] = tested on: MGC-803; assay: Antiproliferative activity against human MGC-803 cells; format: functional, cell-based
# [22] = tested on: MDA-MB-231; assay: Induction of apoptosis in human MDA-MB-231 cells assessed as late apoptotic cells at 1 uM after 48 hrs by Annexin-V-FITC/propidium iodide staining based flow cytometric analysis (Rvb =3.05%); format: functional
# [23] = tested on: MDA-MB-231; assay: Induction of apoptosis in human MDA-MB-231 cells assessed as early apoptotic cells at 3 uM after 48 hrs by Annexin-V-FITC/propidium iodide staining based flow cytometric analysis (reference value: 2.98%); format: functional
compound,measurement,setting,value
O=C(Cc1c(-c2ccccc2)nc2ccccn12)Nc1ccc2c(c1)S(=O)(=O)C=C2,Activity,[1],Active
same,inhibition in vivo at 15 mg/kg,[2],40.2%
same,Activity,[3],27.8%
same,Activity,[4],inactive
same,Activity,[5],2.09%
same,Activity,[6],32.3%
same,inhibition,[7],Dose-Dependent Effect
same,viability at 1 µM,[8],83.5%
same,Activity,[9],Non-Toxic
same,Activity,[10],Active
same,Activity,[11],Active
same,Activity,[12],9.5%
same,inhibition in vivo at 5 mg/kg,[13],20.1%
same,Activity,[14],Active
same,inhibition,[15],Dose-Dependent Effect
same,Kd,[16],432 nM
same,AUC(0-inf),[17],56.1 ng·h/mL
same,Activity,[18],Non-Toxic
same,inhibition,[19],Active
same,IC50,[20],1100 nM
same,IC50,[21],1600 nM
same,Activity,[22],7.54%
same,Activity,[23],12.5%
